Laboratory results as given in ChEMBL document CHEMBL1155723, “Cytotoxic pheophorbide-related compounds from Clerodendrum calamitosum and C. cyrtophyllum” (2001).
≈ marks a conversion by molar mass, not a printed value. Calls of active or inactive are those of the source. No cut-off for these calls is given here.

Legend:
KB [1] = test: Cytotoxicity against human KB cells after 72 hrs by SRB assay; format: functional; conditions: read-out: ED50 (the source's name)
Method in brief: (§1)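 Stock cultures kept in RPMI-1640 with 25 mM HEPES, 0.2% (w/v) NaHCO3, 10% (v/v) FBS and 100 µg/mL kanamycin at 37 °C, 5% CO2. Trypsinized cells seeded at 2500-10 000 per well and exposed 72 h at 37 °C to graded concentrations from DMSO stocks (final DMSO ≤2% v/v). Cells fixed with cold 50% TCA, stained with 0.4% SRB, A562 read. ED50 interpolated from dose-response, triplicate.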

A549 = test: Cytotoxicity against human A549 cells after 72 hrs by SRB assay; format: functional; conditions: A549, 72 h, read-out: ED50 (the source's name); method in brief: as §1
HCT-8 = test: Cytotoxicity against human HCT8 cells after 72 hrs by SRB assay; format: functional; conditions: HCT-8, 72 h, read-out: ED50 (the source's name); method in brief: as §1
[2] = Cytotoxicity against human CAKI cells after 72 hrs by SRB assay; format: functional; conditions: read-out: ED50 (the source's name); method in brief: as §1
1A9 = test: Cytotoxicity against human 1A9 cells after 72 hrs by SRB assay; format: functional; conditions: 1A9, 72 h, read-out: ED50 (the source's name); method in brief: as §1
MCF7 = test: Cytotoxicity against human MCF7 cells after 72 hrs by SRB assay; format: functional; conditions: MCF7, 72 h, read-out: ED50 (the source's name); method in brief: as §1
SK-MEL = test: Cytotoxicity against human SK-MEL cells after 72 hrs by SRB assay; format: functional; conditions: read-out: ED50 (the source's name); method in brief: as §1
HTC [3] = test: Cytostatic activity against rat HTC cells at 33 ug/ml under direct photoirradiation; format: functional, cell-based
HTC [4] = test: Cytostatic activity against rat HTC cells at 66 ug/ml under direct photoirradiation; format: functional, cell-based
HTC [5] = test: Cytostatic activity against rat HTC cells at 33 ug/ml; format: functional, cell-based
HTC [6] = test: Cytostatic activity against rat HTC cells at 66 ug/ml; format: functional, cell-based
KB [7] = test: Selectivity for human KB-7d cells to human KB cells; format: functional
KB [8] = test: Selectivity for human KB-VCR cells to human KB cells; format: functional
KB [9] = test: Selectivity for human KB-CPT cells to human KB cells; format: functional

Row | Compound | EC50 (KB [1]) | EC50 (A549) | EC50 (HCT-8) | EC50 [2] | EC50 (1A9) | EC50 (MCF7) | EC50 (SK-MEL) | Activity (HTC [3]) | Activity (HTC [4]) | Activity (HTC [5]) | Activity (HTC [6]) | fold change (FC) (KB [7]) | fold change (FC) (KB [8]) | fold change (FC) (KB [9])
1 | C=Cc1c(C)c2cc3nc(c(C(=O)C(=O)OC)c4[nH]c(cc5nc(cc1[nH]2)C(C)=C5CC)c(C)c4C(=O)OC)[C@@H](CCC(=O)OC)[C@@H]3C | 0.2 µg/mL (≈ 0.306 µM) | 0.49 µg/mL (≈ 0.751 µM) | 0.79 µg/mL (≈ 1.21 µM) | 0.55 µg/mL (≈ 0.843 µM) | 0.2 µg/mL (≈ 0.306 µM) | 0.73 µg/mL (≈ 1.12 µM) | 1.1 µg/mL (≈ 1.69 µM) | Active | Active | inactive | inactive | – | – | –
2 | C=Cc1c(C)c2cc3nc(c4c5[nH]c(cc6nc(cc1[nH]2)C(C)=C6CC)c(C)c5C(=O)[C@]4(O)C(=O)OC)[C@@H](CCC(=O)O)[C@@H]3C | 1.3 µg/mL (≈ 2.14 µM) | > 4 µg/mL | > 4 µg/mL | 3 µg/mL (≈ 4.93 µM) | 1.2 µg/mL (≈ 1.97 µM) | > 4 µg/mL | 4 µg/mL (≈ 6.57 µM) | Active | Active | inactive | inactive | – | – | –
3 | C=Cc1c(C)c2cc3nc(c4c5[nH]c(cc6nc(cc1[nH]2)C(C)=C6CC)c(C)c5C(=O)[C@]4(O)C(=O)OC)[C@@H](CCC(=O)OC)[C@@H]3C | 0.3 µg/mL (≈ 0.482 µM) | 0.47 µg/mL (≈ 0.755 µM) | 0.4 µg/mL (≈ 0.642 µM) | 1.9 µg/mL (≈ 3.05 µM) | 0.27 µg/mL (≈ 0.434 µM) | 0.45 µg/mL (≈ 0.723 µM) | 0.84 µg/mL (≈ 1.35 µM) | Active | Active | inactive | inactive | 0.8 | >57 | 1.1
4 | C=Cc1c(C)c2cc3nc(c4c5[nH]c(cc6nc(cc1[nH]2)C(C)=C6CC)c(C)c5C(=O)[C@]4(O)C(=O)OC)[C@@H](CCC(=O)OC/C=C(\C)CCCC(C)CCCC(C)CCCC(C)C)[C@@H]3C (stereo not given in full) | 12 µg/mL (≈ 13.5 µM) | 15 µg/mL (≈ 16.9 µM) | 14 µg/mL (≈ 15.8 µM) | 19 µg/mL (≈ 21.4 µM) | 22 µg/mL (≈ 24.8 µM) | 8.8 µg/mL (≈ 9.92 µM) | 14 µg/mL (≈ 15.8 µM) | – | – | – | – | – | – | –
5 | C=Cc1c(C)c2cc3nc(c4c5[nH]c(cc6nc(cc1[nH]2)C(C=O)=C6CC)c(C)c5C(=O)[C@@H]4C(=O)OC)[C@@H](CCC(=O)OC/C=C(\C)CCCC(C)CCCC(C)CCCC(C)C)[C@@H]3C (stereo not given in full) | – | – | – | – | – | – | – | Active | – | – | – | – | – | –
6 | C=Cc1c(C)c2cc3nc(c4c5[nH]c(cc6nc(cc1[nH]2)C(C)=C6CC)c(C)c5C(=O)[C@]4(O)C(=O)OC)[C@@H](CCC(=O)OC/C=C(\C)CCCC(C)CCCC(C)CC(O)CC(C)C)[C@@H]3C (mixture of isomers) | – | – | – | – | – | – | – | Active | – | – | – | – | – | –
7 | COc1cc([C@@H]2c3cc4c(cc3[C@@H](O[C@@H]3O[C@@H]5CO[C@@H](C)O[C@H]5[C@H](O)[C@H]3O)[C@H]3COC(=O)[C@H]23)OCO4)cc(OC)c1O [ETOPOSIDE] | – | – | – | – | – | – | – | – | – | – | – | 119 | 153 | 1
8 | C=Cc1c(C)c2cc3nc(c4c5[nH]c(cc6nc(cc1[nH]2)C(C)=C6CC)c(C)c5C(=O)[C@@H]4C(=O)OC)[C@@H](CCC(=O)OC)[C@@H]3C [METHYL PHEOPHORBIDE A] | 0.23 µg/mL (≈ 0.379 µM) | 0.83 µg/mL (≈ 1.37 µM) | 1 µg/mL (≈ 1.65 µM) | 0.62 µg/mL (≈ 1.02 µM) | 0.26 µg/mL (≈ 0.429 µM) | 0.95 µg/mL (≈ 1.57 µM) | 1.2 µg/mL (≈ 1.98 µM) | Active | Active | inactive | inactive | – | – | –
9 | CC(=O)O[C@H]1C(=O)[C@@]2(C)[C@H]([C@H](OC(=O)c3ccccc3)[C@]3(O)C[C@H](OC(=O)[C@H](O)[C@@H](NC(=O)c4ccccc4)c4ccccc4)C(C)=C1C3(C)C)[C@]1(OC(C)=O)CO[C@@H]1C[C@@H]2O [PACLITAXEL] | – | – | – | – | – | – | – | – | – | – | – | 1 | 15 | 1
10 | C=Cc1c(C)c2cc3nc(c4c5[nH]c(cc6nc(cc1[nH]2)C(C)=C6CC)c(C)c5C(=O)[C@@H]4C(=O)OC)[C@@H](CCC(=O)O)[C@@H]3C [PHEOPHORBIDE A] | 0.46 µg/mL (≈ 0.776 µM) | 1.5 µg/mL (≈ 2.53 µM) | 1.5 µg/mL (≈ 2.53 µM) | 0.88 µg/mL (≈ 1.48 µM) | 0.48 µg/mL (≈ 0.81 µM) | 1.6 µg/mL (≈ 2.7 µM) | 0.91 µg/mL (≈ 1.54 µM) | Active | Active | inactive | inactive | 1 | 0.6 | 1.1
11 | C=Cc1c(C)c2cc3nc(c(C(=O)C(=O)OC)c4[nH]c(cc5nc(cc1[nH]2)C(C)=C5CC)c(C)c4C(=O)OC)[C@@H](CCC(=O)O)[C@@H]3C [PURPURIN 7 DIMETHYL ESTER] | 0.7 µg/mL (≈ 1.1 µM) | 1.8 µg/mL (≈ 2.82 µM) | 1.6 µg/mL (≈ 2.51 µM) | 1.3 µg/mL (≈ 2.04 µM) | 0.64 µg/mL (≈ 1 µM) | 1.6 µg/mL (≈ 2.51 µM) | 1.1 µg/mL (≈ 1.72 µM) | Active | Active | inactive | inactive | 0.7 | 0.5 | 1
